How the values were obtained:
Format in all cases: functional, cell-based
[1] = Cytotoxicity against vincristine-resistant human KB/VJ300 cells
Outline: (§1)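 Alkaloids tested alone, without vincristine, in parallel on vincristine-sensitive KB and vincristine-resistant KB/VJ300 cells. IC50 determined, in μg/mL.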

KB = test: Cytotoxicity against vincristine-sensitive human KB cells; outline: as §1
[2] = Cytotoxicity against multi-drug resistant human KB/VJ300 cells in presence of 0.1 ug/ml vincristine
Outline: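 Multidrug-resistance reversal test in vincristine-resistant KB/VJ300 cells. Test alkaloid is co-applied with vincristine at 0.1 μg/mL (0.12 μM). The IC50 of the test alkaloid is determined under this co-treatment, in μg/mL.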

| SMILES | IC50 [1] [µg/mL] | IC50 (KB) [µg/mL] | IC50 [2] [µM] |
| --- | --- | --- | --- |
| CN1[C@H]2C[C@@H]3[C@@H](CO[C@@]4(C)OC(=O)C[C@@H]34)[C@@H]1Cc1c2n(C)c2ccccc12 | > 25 | > 25 |  |
| COc1ccc2c(c1)c1c(n2C)[C@@H]2C[C@H]3C(=O)OC[C@H]3[C@H](C1)N2C | > 25 | > 25 |  |
| C/C=C1\C(=O)OC[C@H]2[C@@H]3Cc4c(n(C)c5ccc(OC)cc45)[C@H](C[C@@H]12)N3 | > 25 | > 25 | 40 |
| CC(O)C[C@@H]1C[C@@H]2N3COC[C@H]1[C@@H]3C[C@]21C(=O)Nc2ccccc21 (some centres not stated) | > 25 | > 25 |  |
| CC(O)C[C@@H]1C[C@@H]2N3COC[C@H]1[C@@H]3C[C@]21C(=O)N(C)c2ccccc21 (some centres not stated) | > 25 | > 25 |  |
| CC(O)C[C@@H]1C[C@@H]2N[C@@H](C[C@]23C(=O)N(C)c2ccccc23)[C@@H]1CO (some centres not stated) | > 25 | > 25 |  |
| C[C@H](O)C[C@@H]1C[C@@H]2N[C@@H](C[C@@]23C(=O)Nc2ccccc23)[C@@H]1CO | > 25 | > 25 |  |
| CC(=O)O[C@@H]1[C@@H]2[C@@H]3C[C@H]4c5c(c6ccccc6n5C)C[C@@H]([C@@H]3CO[C@H]2C)N14 | > 25 | > 25 | 40 |
| C[C@H]1OC[C@@H]2[C@H]3C[C@H]4c5c(c6ccccc6n5C)C[C@@H]2[N+]4(C)[C@H](O)[C@H]31 | > 25 | > 25 |  |
| C[C@@H]1OC[C@@H]2[C@H]3C[C@@H]4N([C@H](O)C13)[C@H]2C[C@@]41C(=O)N(C)c2ccccc21 | > 25 | > 25 |  |
| C[C@H]1OC[C@@H]2[C@@H](C[C@H]3c4c(c5ccccc5n4C)C[C@@H]2N3C)[C@@H]1C=O | > 25 | > 25 |  |
| C[C@@H]1OC[C@@H]2[C@@H](C[C@H]3c4[nH]c5ccccc5c4C[C@@H]2N3C)[C@@H]1CO | > 25 | > 25 |  |
| C[C@@H]1OC[C@@H]2[C@@H](C[C@@H]3N[C@H]2Cc2c3n(C)c3ccccc23)[C@@H]1CO | > 25 | > 25 |  |
| C[C@@H]1OC[C@@H]2[C@@H](C[C@@H]3N[C@H]2Cc2c3n(C)c3ccccc23)[C@H]1CO | > 25 | > 25 |  |
| COc1ccc2c(c1)c1c(n2C)[C@@H]2C[C@H]3[C@@H](CO)[C@H](C)OC[C@H]3[C@H](C1)N2C | > 25 | > 25 |  |
| CC(=O)C1=COC[C@@H]2[C@H]1C[C@H]1c3[nH]c4ccccc4c3C[C@@H]2N1C | > 25 | > 25 |  |
| CC1=C(C=O)[C@@H]2C[C@H]3c4[nH]c5ccccc5c4C[C@@H]([C@@H]2CO1)N3C | > 25 | > 25 |  |
| C/C=C1/CN2CC[C@]3(O)c4ccccc4N4[C@H](C(=O)OC)[C@H]1C[C@H]2[C@@H]43 | > 25 | > 25 |  |
| C/C=C1/CN2CC[C@@]3(O)c4ccccc4N4[C@H](C(=O)OC)[C@H]1C[C@H]2[C@@H]43 | > 25 | > 25 |  |
| C/C=C1/CN2CC(=O)c3c4n(c5ccccc35)[C@H](C(=O)OC)[C@H]1C[C@@H]42 | > 25 | > 25 |  |
| C[C@H](O)C1=CN2[C@H]3C[C@H]1[C@@H](CO)[C@@H]2C[C@@]31C(=O)N(C)c2ccccc21 | > 25 | > 25 |  |

| SMILES | IC50 [1] [µg/mL] | IC50 (KB) [µg/mL] | IC50 [2] [µM] |
| --- | --- | --- | --- |
| C/C=C1/CN2[C@H]3C[C@H]1C(CO)[C@@H]2C[C@]31Nc2ccccc2C1=O (some centres not stated) | > 25 | > 25 |  |
| CN1[C@H]2C[C@H]3C(=O)OC[C@H]3[C@@H]1Cc1c2n(C)c2ccccc12 | > 25 | > 25 |  |
| CC(=O)C[C@@H]1C[C@H]2c3c(c4ccccc4n3C)C[C@@H]([C@@H]1CO)N2C | > 25 | > 25 |  |
| C/C=C1\C(=O)OC[C@H]2[C@@H]3Cc4c(n(C)c5ccccc45)[C@H](C[C@@H]12)N3 | > 25 | > 25 |  |
| C[C@H](O)C[C@H]1C[C@@H]2N3COC[C@@H]1[C@@H]3CC21C(=O)N(C)c2ccccc21 (some centres not stated) | > 25 | > 25 |  |
| CC(=O)C[C@@H]1C[C@@H]2N3[C@@H](C)OC[C@H]1[C@@H]3C[C@]21C(=O)N(C)c2ccccc21 | > 25 | > 25 |  |
| CC(=O)C1=COC[C@H]2[C@@H]3C[C@]4(C(=O)N(C)c5ccccc54)[C@H](C[C@@H]12)N3 | > 25 | > 25 |  |
| CC(=O)C1=COC[C@H]2[C@@H]3C[C@]4(C(=O)Nc5ccccc54)[C@H](C[C@@H]12)N3 | > 25 | > 25 |  |
| C[C@H](O)C[C@@H]1C[C@@H]2N[C@@H](C[C@@]23C(=O)N(C)c2ccccc23)[C@@H]1CO | > 25 | > 25 |  |
| C[C@@H]1OC[C@@H]2[C@H]3C[C@H]4c5c(c6ccccc6n5C)C[C@@H]2N4[C@H](O)[C@H]31 | > 25 | > 25 | 40 |
| C[C@@H]1OC[C@@H]2[C@@H](C[C@H]3c4c(c5ccccc5n4C)C[C@@H]2N3C)[C@@H]1CO | > 25 | > 25 |  |
| C[C@@H]1OC[C@@H]2[C@@H](C[C@H]3c4[nH]c5ccccc5c4C[C@@H]2N3C)[C@H]1CO | > 25 | > 25 |  |
| C/C=C1/CN2CCc3c4n(c5ccccc35)[C@H](C(=O)OC)[C@H]1C[C@@H]42 | > 25 | > 25 | 40 |
| C[C@H](O)C1=CN2[C@H]3C[C@H]1[C@@H](CO)[C@@H]2Cc1c3n(C)c2ccccc12 | > 25 | > 25 |  |
| C/C=C1/CN2[C@H]3C[C@H]1C(CO)[C@@H]2Cc1c3[nH]c2ccccc12 (some centres not stated) | > 25 | > 25 |  |
| CC(=O)C(CC(=O)O)[C@@H]1C[C@H]2c3c(c4ccccc4n3C)C[C@@H]([C@@H]1CO)N2C (some centres not stated) | > 25 | > 25 |  |
| CC1=C(C=O)[C@@H]2C[C@H]3c4c(c5ccccc5n4C)C[C@@H]([C@@H]2CO1)N3C [ALSTONERINAL] | > 25 | > 25 |  |
| CC(=O)C1=COC[C@@H]2[C@H]1C[C@H]1c3c(c4ccccc4n3C)C[C@@H]2N1C [ALSTONERINE] | > 25 | > 25 | 10 |
| C[C@@H]1OC[C@@H]2[C@@H](C[C@H]3c4c(c5ccccc5n4C)C[C@@H]2N3C)[C@H]1CO [MACROCARPINE B] | > 25 | > 25 |  |
| C[C@@H]1OC[C@@H]2[C@@H](C[C@H]3c4c(c5ccccc5n4C)C[C@@H]2N3C)[C@@H]1C=O [Talcarpine] | > 25 | > 25 |  |

Source: ChEMBL document CHEMBL3351669, “Oxidized derivatives of macroline, sarpagine, and pleiocarpamine alkaloids from Alstonia angustifolia” (J Nat Prod, 2014)
